ChEMBL document CHEMBL1148178, “Dicranin, an antimicrobial and 15-lipoxygenase inhibitor from the moss Dicranum scoparium” (1993)
The source made the active and inactive calls. The calls are words filed in the database; no cut-off is given here.

Assays:
Bacillus subtilis [1] = assay: Antibacterial activity against Bacillus subtilis NCIB 3610 at 250 ug/disk after 24 hrs by disk diffusion assay; format: functional; conditions: read-out: Diameter of inhibition zone
Procedure, shortened: (§1)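 Sterile 6 mm filter-paper disc bearing sample set in the centre of a Petri dish of 15 ml plate count agar. Overlaid with 3 ml soft nutrient agar (nutrient broth + 0.7% agar) seeded with 1% of a 16–18 h culture of the test strain. Read-out is the diameter of the growth-free zone around the disc.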

[2] = tested on: Geobacillus stearothermophilus; assay: Antibacterial activity against Bacillus stearothermophilus NCA 1518 at 25 ug/disk after 24 hrs by disk diffusion assay; format: functional; conditions: read-out: Diameter of inhibition zone; procedure, shortened: as §1
Staphylococcus aureus [3] = assay: Antibacterial activity against Staphylococcus aureus T-AQ 49/YF29 at 125 ug/disk after 24 hrs by disk diffusion assay; format: functional; conditions: read-out: Diameter of inhibition zone; procedure, shortened: as §1
[4] = tested on: Geobacillus stearothermophilus; assay: Antibacterial activity against Bacillus stearothermophilus NCA 1518 at 1000 ug/disk after 24 hrs by disk diffusion assay; format: functional; conditions: read-out: Diameter of inhibition zone; procedure, shortened: as §1
Staphylococcus aureus [5] = assay: Antibacterial activity against Staphylococcus aureus T-AQ 49/YF29 at 10 ug/disk after 24 hrs by disk diffusion assay; format: functional; conditions: read-out: Diameter of inhibition zone; procedure, shortened: as §1
Escherichia coli = assay: Antibacterial activity against Escherichia coli B74-1 at 1 mg/disk after 24 hrs by disk diffusion assay; format: functional, organism-based; procedure, shortened: as §1
[6] = tested on: Geobacillus stearothermophilus; assay: Antibacterial activity against Bacillus stearothermophilus NCA 1518 at 500 ug/disk after 24 hrs by disk diffusion assay; format: functional; conditions: read-out: Diameter of inhibition zone; procedure, shortened: as §1
Staphylococcus aureus [7] = assay: Antibacterial activity against Staphylococcus aureus T-AQ 49/YF29 at 1000 ug/disk after 24 hrs by disk diffusion assay; format: functional; conditions: read-out: Diameter of inhibition zone; procedure, shortened: as §1
Staphylococcus aureus [8] = assay: Antibacterial activity against Staphylococcus aureus T-AQ 49/YF29 at 25 ug/disk after 24 hrs by disk diffusion assay; format: functional; conditions: read-out: Diameter of inhibition zone; procedure, shortened: as §1
Bacillus cereus [9] = assay: Antibacterial activity against Bacillus cereus NCIB 3329 at 75 ug/disk after 24 hrs by disk diffusion assay; format: functional; conditions: read-out: Diameter of inhibition zone; procedure, shortened: as §1
[10] = tested on: Geobacillus stearothermophilus; assay: Bactericidal activity against sBacillus stearothermophilus NCA 1518 at 200 ug/ml by liquid culture assay; format: functional, organism-based
Procedure, shortened: (§2)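 Wells hold brain heart infusion (200 µl) plus 50 µl inoculum at 10³–10⁵ cfu/ml, with dicranin added as the sodium salt in water (10–200 μg/ml tested). Cultures are incubated at the strain's optimal growth temperature. Duplicate 100 µl samples are taken at 0, 2, 4, 6, 8 and 24 h, diluted in tryptone salt to 10–500 bacteria/plate, plated on plate count agar, and colonies counted after 24 h.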

Bacillus cereus [11] = assay: Antibacterial activity against Bacillus cereus NCIB 3329 at 100 ug/disk after 24 hrs by disk diffusion assay; format: functional; conditions: read-out: Diameter of inhibition zone; procedure, shortened: as §1
Bacillus cereus [12] = assay: Antibacterial activity against Bacillus cereus NCIB 3329 at 50 ug/disk after 24 hrs by disk diffusion assay; format: functional; conditions: read-out: Diameter of inhibition zone; procedure, shortened: as §1
Bacillus cereus [13] = assay: Antibacterial activity against Bacillus cereus NCIB 3329 at 500 ug/disk after 24 hrs by disk diffusion assay; format: functional; conditions: read-out: Diameter of inhibition zone; procedure, shortened: as §1
[14] = tested on: Geobacillus stearothermophilus; assay: Antibacterial activity against Bacillus stearothermophilus NCA 1518 at 75 ug/disk after 24 hrs by disk diffusion assay; format: functional; conditions: read-out: Diameter of inhibition zone; procedure, shortened: as §1
Bacillus subtilis [15] = assay: Antibacterial activity against Bacillus subtilis NCIB 3610 at 1000 ug/disk after 24 hrs by disk diffusion assay; format: functional; conditions: read-out: Diameter of inhibition zone; procedure, shortened: as §1
Bacillus cereus [16] = assay: Antibacterial activity against Bacillus cereus NCIB 3329 at 1000 ug/disk after 24 hrs by disk diffusion assay; format: functional; conditions: read-out: Diameter of inhibition zone; procedure, shortened: as §1
Bacillus cereus [17] = assay: Bactericidal activity against Bacillus cereus NCIB 3329 at 150 ug/ml by liquid culture assay; format: functional, organism-based; procedure, shortened: as §2
Enterococcus faecalis [18] = assay: Antibacterial activity against Streptococcus faecalis NCIB 775 at 50 ug/disk after 24 hrs by disk diffusion assay; format: functional; conditions: read-out: Diameter of inhibition zone
Procedure, shortened: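 Test material loaded onto 6 mm sterile filter-paper discs. Each disc sits at the centre of a plate of 15 ml plate count agar overlaid with 3 ml soft nutrient agar (nutrient broth + 0.7% agar) carrying 1% of a 16–18 h culture. Activity is read as the diameter of the no-growth zone around the disc.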

[19] = tested on: Geobacillus stearothermophilus; assay: Antibacterial activity against Bacillus stearothermophilus NCA 1518 at 10 ug/disk after 24 hrs by disk diffusion assay; format: functional; conditions: read-out: Diameter of inhibition zone; procedure, shortened: as §1
Staphylococcus aureus [20] = assay: Antibacterial activity against Staphylococcus aureus T-AQ 49/YF29 at 100 ug/disk after 24 hrs by disk diffusion assay; format: functional; conditions: read-out: Diameter of inhibition zone; procedure, shortened: as §1
Bacillus cereus [21] = assay: Antibacterial activity against Bacillus cereus NCIB 3329 at 250 ug/disk after 24 hrs by disk diffusion assay; format: functional; conditions: read-out: Diameter of inhibition zone; procedure, shortened: as §1
Enterococcus faecalis [22] = assay: Antibacterial activity against Streptococcus faecalis NCIB 775 at 10 ug/disk after 24 hrs by disk diffusion assay; format: functional; conditions: read-out: Diameter of inhibition zone; procedure, shortened: as §1
Bacillus subtilis [23] = assay: Antibacterial activity against Bacillus subtilis NCIB 3610 at 500 ug/disk after 24 hrs by disk diffusion assay; format: functional; conditions: read-out: Diameter of inhibition zone; procedure, shortened: as §1
Bacillus subtilis [24] = assay: Antibacterial activity against Bacillus subtilis NCIB 3610 at 75 ug/disk after 24 hrs by disk diffusion assay; format: functional; conditions: read-out: Diameter of inhibition zone; procedure, shortened: as §1
Bacillus subtilis [25] = assay: Antibacterial activity against Bacillus subtilis NCIB 3610 at 25 ug/disk after 24 hrs by disk diffusion assay; format: functional; conditions: read-out: Diameter of inhibition zone; procedure, shortened: as §1
Bacillus cereus [26] = assay: Bactericidal activity against Bacillus cereus NCIB 3329 at 10 ug/ml by liquid culture assay; format: functional, organism-based; procedure, shortened: as §2

CC/C=C\C/C=C\C/C=C\CC#CCCCCC(=O)O [DICRANIN]
zone of inhibition at 250 µg/disc (Bacillus subtilis [1]): 16 mm
zone of inhibition at 25 µg/disc [2]: 9 mm
zone of inhibition at 125 µg/disc (Staphylococcus aureus [3]): 17 mm
zone of inhibition at 1000 µg/disc [4]: 35 mm
zone of inhibition at 10 µg/disc (Staphylococcus aureus [5]): 0 mm
Activity (Escherichia coli): inactive
zone of inhibition at 500 µg/disc [6]: 32 mm
zone of inhibition at 1000 µg/disc (Staphylococcus aureus [7]): 23 mm
zone of inhibition at 25 µg/disc (Staphylococcus aureus [8]): 0 mm
zone of inhibition at 75 µg/disc (Bacillus cereus [9]): 11 mm
Activity [10]: Active
zone of inhibition at 100 µg/disc (Bacillus cereus [11]): 15 mm
zone of inhibition at 50 µg/disc (Bacillus cereus [12]): 10 mm
zone of inhibition at 500 µg/disc (Bacillus cereus [13]): 22 mm
zone of inhibition at 75 µg/disc [14]: 14 mm
zone of inhibition at 1000 µg/disc (Bacillus subtilis [15]): 20 mm
zone of inhibition at 1000 µg/disc (Bacillus cereus [16]): 25 mm
Activity (Bacillus cereus [17]): Active
zone of inhibition at 50 µg/disc (Enterococcus faecalis [18]): 12 mm
zone of inhibition at 10 µg/disc [19]: 0 mm
zone of inhibition at 100 µg/disc (Staphylococcus aureus [20]): 16 mm
zone of inhibition at 250 µg/disc (Bacillus cereus [21]): 19 mm
zone of inhibition at 10 µg/disc (Enterococcus faecalis [22]): 6 mm
zone of inhibition at 500 µg/disc (Bacillus subtilis [23]): 19 mm
zone of inhibition at 75 µg/disc (Bacillus subtilis [24]): 13 mm
zone of inhibition at 25 µg/disc (Bacillus subtilis [25]): 8 mm
Activity (Bacillus cereus [26]): inactive
